From article PMC12584159 (Clinical and Translational Science, 2025)
Like-named read-outs stand apart in the source and are kept apart here. Blank lines part the entries; values can stand above or below the compound they belong to.

Tests used:
[1] = Urinary excretion of atogepant and renal clearance; assay type: in vivo, human; conditions: mean ± SD; for Proportion of administered dose excreted in urine as atogepant (parent drug): LC–MS/MS, urine up to 360 h post‐dose
Procedure, shortened: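 Urine was collected pre-dose and over 0–4, 4–8, 8–12, 12–24 h, then 24-h intervals until discharge criteria or study end, and stored at −20°C. Atogepant was measured by validated LC–MS/MS (1–1000 ng/mL), with BLQ set to zero. Radioactivity was measured by combustion/LSC. Ae0–t, CLR and fraction of dose excreted were computed.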

[2] = test system: organic anion transporting polypeptide (OATP); conditions: cited from earlier work
[3] = single 10–60 mg dose; healthy Japanese and White adults; cited from earlier work
[4] = Phase 3, placebo 1.8%, cited from earlier work
[5] = test system: human CGRP receptor; conditions: preclinical studies; cited from earlier work
[6] = Plasma pharmacokinetics of atogepant; assay type: in vivo, human
Procedure, shortened: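 Fasted healthy men received a single oral 50 mg ¹⁴C dose. Blood was sampled pre-dose to 168 h, then every 72 h until discharge criteria or Day 29. Samples were centrifuged at ≥2500 g for 10 min at ~4°C, and plasma was stored at −70°C. K₂EDTA plasma was assayed by validated LC–MS/MS (1–1000 ng/mL), with BLQ set to zero. Noncompartmental analysis used actual times; ratios were taken to plasma total radioactivity.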

[7] = simian chronic toxicology studies; ref internal data; cited from earlier work
[8] = cited from earlier work
[9] = test system: CYP3A4, CYP2D6; conditions: human liver microsomes; cited from earlier work
[10] = test system: P‐glycoprotein (P‐gp); conditions: cited from earlier work
[11] = test system: breast cancer resistance protein (BCRP); conditions: cited from earlier work
[12] = Safety/tolerability; assay type: in vivo, human; conditions: single 50 mg dose
Procedure, shortened: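 Safety was monitored in all dosed participants after a single 50 mg oral dose, covering AEs (MedDRA 20.1 or newer), physical exam, 12-lead ECG, vital signs, hematology, coagulation, chemistry and urinalysis. ECG and vitals were taken on Day 1; labs and vitals on Day 2. TEAEs were new or worsening AEs within 30 days of dosing.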

[13] = Metabolite profiling in plasma, urine and feces; assay type: in vivo, human; conditions: for Feces %DE (dose excreted): feces 0–312 h [n = 1], 0–120 h [n = 3], 0–96 h [n = 2]; for Urine %DE (dose excreted): urine 0–24 h
Procedure, shortened: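 After a single oral 50 mg ¹⁴C dose, plasma was pooled by Hamilton AUC scheme and extracted with acetonitrile. Urine (0–24 h) was pooled by sample weight, and fecal homogenates with ≥2% dose were acetonitrile-extracted. Profiling used HPLC with radiometric detection and high-resolution MS. Metabolite % was taken from radiochromatogram peak areas. Individual plasma through 312 h was also assayed for M23 by LC–MS/MS.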

[14] = Mass balance: total radioactivity recovered in urine and feces; assay type: in vivo, human; conditions: N = 6, mean ± SD; for Proportion of radioactive dose excreted in urine (total radioactivity): through last specimen collection
Procedure, shortened: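 Healthy men received a single oral 50 mg (~200 μCi) ¹⁴C dose in PEG400/Ora-Sweet solution after a ≥10-h fast. Urine was collected in intervals and all feces during confinement; feces were weighed and homogenized. Pre-dose feces set background. Total radioactivity was measured by combustion/LSC, with BLQ (urine <89 dpm/mL, feces <81 dpm/g) set to zero. Collection continued until discharge criteria or Day 29.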

[15] = cited from earlier work; remark: listed apart in the source
[16] = first‐generation gepants; cited from earlier work
[17] = plasma, single oral 50 mg, N = 6, mean ± SD

- Proportion of administered dose excreted in urine as atogepant (parent drug) ([1]; N = 6): 4.84% ± 1.63%
- Proportion of administered dose excreted in urine as atogepant (parent drug) ([1]; N = 6, listed as atogepant): Approximately 5%
- Urine excretion, atogepant/total radioactivity ratio ([1]; N = 6): 0.605 ± 0.109
- CLR (renal clearance), atogepant ([1]; single oral 50 mg, N = 6): 1.18 ± 0.33 L/h
- Urine Ae0–t (total urine atogepant excretion) ([1]; up to 360 h post‐dose): 2.42 ± 0.82 mg
- Time after dosing up to which atogepant plasma concentrations were measurable ([6]; LOQ 1 ng/mL): up to 120 h
- AUC(0-inf) ([6]; male, human, plasma, po, 50 mg): 2220 ± 966 ng·h/mL
- AUC(0-t) ([6]; male, human, plasma, po, 50 mg): 2180 ± 960 ng·h/mL
- Cmax ([6]; male, human, plasma, po, 50 mg): 367 ± 189 ng/mL
- half-life ([6]; male, human, plasma, po, 50 mg): 18.5 ± 11.9 h
- AUC0–t, atogepant/total radioactivity ratio [6, 17]: 0.776 ± 0.167
- AUC0–∞, atogepant/total radioactivity ratio [6, 17]: 0.728 ± 0.172
- C max, atogepant/total radioactivity ratio [6, 17]: 0.997 ± 0.286
- AUC0–∞, atogepant/total radioactivity ratio ([6]; plasma, single oral 50 mg, N = 6, mean ± SD, listed as atogepant): ~ 0.75
- T max, atogepant ([6]; plasma, single oral 50 mg, N = 6, median (range)): 1 (0.98–2.98) hours
- Disproportionate human metabolites ([13]; comparison of this study to in vivo rat and monkey studies): no disproportionate human metabolites
- Feces %DE (dose excreted) ([13]; mean ± SD, ND = not detected or < 1% of dose or AUC0–t, listed as Parent): 42.2 ± 4.2%
- Feces %DE (dose excreted) ([13]; mean ± SD, ND = not detected or < 1% of dose or AUC0–t, listed as parent drug): 42%
- dose excreted ([13]; human, feces, oral, 50 mg, Share of fecal radioactivity recovery, unabsorbed drug, biliary excretion, and/or intestinal secretion): ~52%
- Plasma %AUC0–t (percent of radioactive exposure) ([13]; pooled plasma 0–36 h (0–24 h for one participant), HPLC‐RAD, N = 6, mean ± SD, ND = not detected or < 1% of dose or AUC0–t): 84.7 ± 9.2%
- Urine %DE (dose excreted) ([13]; N = 6, mean ± SD, ND = not detected or < 1% of dose or AUC0–t): 5%
- Urine %DE (dose excreted) ([13]; N = 6, mean ± SD, ND = not detected or < 1% of dose or AUC0–t, listed as Parent): 5.21 ± 1.69%
- Proportion of radioactive dose excreted in feces (total radioactivity) ([14]; through last specimen collection (336 h, 14 days)): 81%
- Proportion of radioactive dose excreted in urine (total radioactivity) [14]: 8%
- Proportion of radioactive dose excreted in urine (total radioactivity) ([14]; listed as atogepant): ~ 8%
SMILES: C[C@@H]1[C@H](c2c(F)ccc(F)c2F)C[C@H](NC(=O)c2cnc3c(c2)C[C@@]2(C3)C(=O)Nc3ncccc32)C(=O)N1CC(F)(F)F [Atogepant]
- Substrate of OATP [2]: substrate
- CLR (renal clearance) [3]: 0.9 to 1.5 L/h
- Proportion of patients with ALT and AST elevations ≥ 3× upper limit of normal ([4]; atogepant 10 mg/day): 0.9%
- Proportion of patients with ALT and AST elevations ≥ 3× upper limit of normal ([4]; atogepant 30 mg/day): 0.9%
- Proportion of patients with ALT and AST elevations ≥ 3× upper limit of normal ([4]; atogepant 60 mg/day): 0.4%
- Affinity, potency and selectivity for the receptor [5]: high affinity, potency, and selectivity
- No‐observed‐adverse‐effect level [7]: 300 mg/kg
- Effect of quinidine (strong P‐gp inhibitor) on atogepant exposure ([8]; clinical DDI study): no clinically relevant increase in atogepant exposure
- Effect of co‐administration on atogepant exposure ([8]; multiple‐dose rifampin (strong CYP3A4 and P‐gp inducer)): significantly decreased atogepant exposure
- Effect of co‐administration on atogepant exposure ([8]; single‐dose rifampin (OATP inhibitor), healthy participants): significantly increased atogepant exposure
- Enzymes metabolizing atogepant [9]: predominantly metabolized via CYP3A4 with minor involvement of CYP2D6
- Substrate of P‐gp [10]: substrate
- Substrate of BCRP [11]: substrate
- Tolerability ([12]; healthy males N = 6): well‐tolerated
- ALT or AST elevations ([12]; healthy participants N = 6): no ALT or AST elevations observed
- Accumulation with daily dosing [15]: does not accumulate with daily dosing
- Bioavailability, tablet vs. PEG solution dosing [15]: higher with tablet vs. PEG solution dosing

SMILES: O=C(CN1C(=O)C2(CCCC2)NC[C@H]1c1cc(F)cc(F)c1)Nc1ccc2c(c1)C[C@@]1(C2)C(=O)Nc2ncccc21 [MK‐3207]
- Liver toxicity in clinical trials [16]: liver toxicity concerns

SMILES: O=C(N[C@@H]1CC[C@@H](c2cccc(F)c2F)CN(CC(F)(F)F)C1=O)N1CCC(n2c(=O)[nH]c3ncccc32)CC1 [telcagepant]
- Liver toxicity in clinical trials [16]: liver toxicity concerns
